Here are results for ten compounds from ChEMBL document CHEMBL3627613, “4-Aminoquinoline derivatives as novel Mycobacterium tuberculosis GyrB inhibitors: Structural optimization, synthesis and biological evaluation” (Eur J Med Chem, 2015).

The nature of series [1]: Cytotoxicity against mouse RAW264.7 cells assessed as inhibition of cell viability at 50 uM incubated for 48 hrs at 37 degC by MTT assay relative to control. Type of series: cell-based. The settings on record: read-out: INH. The method in brief:
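RAW 264.7 mouse macrophages, 5×10^5 cells per well, exposed to compound for 48 h at 37 °C under 5% CO2. MTT added 4 h before the end. Formazan dissolved in DMSO and absorbance read at 560 nm against blank. Triplicates, run twice.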
(Tetrazolium assays rely on reduction of a dye to a coloured formazan, in cell work by metabolically active cells.)

The next series has as its target DNA gyrase subunit B (Mycobacterium smegmatis, UniProt P0C559). The experiment in a line: Inhibition of Mycobacterium smegmatis DNA gyrase B expressed in Escherichia coli BL21 (DE3) pLysS cells assessed as reduction in ATPase activity incubated for 100 mins by inorganic phosphate detection assay. More on the design: species or system Mycolicibacterium smegmatis.

Series [2] concerns the target DNA gyrase subunit B (Escherichia coli) (UniProt P0AES6). In words: Inhibition of Escherichia coli Inspiralis DNA gyrase B assessed as reduction in ATPase activity at 100 uM incubated for 100 mins by inorganic phosphate detection assay.
The test system of series [3] is Mycobacterium tuberculosis. The experiment in a line: Antimycobacterial activity against Mycobacterium tuberculosis H37Rv assessed as growth inhibition incubated for 7 days by microplate alamar blue assay. Format: functional. The settings on record: 168 h. The method in brief:
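M. tuberculosis H37Rv inoculum from fresh LJ medium, resuspended in 7H9 broth (0.1% casitone, 0.5% glycerol, OADC), set to McFarland No. 1 and diluted 1:20. Two-fold serial compound dilutions in 7H9-S, with growth and sterile controls. Incubated 7 days at 37 °C, then alamar blue overnight. MIC is the lowest concentration preventing the blue-to-pink colour change.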
A general note: Resazurin is reduced to fluorescent resorufin, in cell work by metabolically active cells.

Series [4] deals with DNA gyrase subunit A/DNA gyrase subunit B (Mycobacterium tuberculosis (strain ATCC 25618 / H37Rv), UniProt P9WG45+P9WG47). In words: Inhibition of DNA gyrase GyrA/GyrB in Mycobacterium tuberculosis incubated for 30 mins assessed as reduction in supercoiling of relaxed relaxed pBR322 DNA by ethidium bromide staining based agarose gel electrophoresis method.
Series [5] deals with DNA gyrase subunit B (Staphylococcus aureus) (UniProt P0A0K8). The experiment in a line: Inhibition of Staphylococcus aureus DNA gyrase B assessed as reduction in ATPase activity at 100 uM incubated for 100 mins by inorganic phosphate detection assay.
Series [6] concerns the target DNA gyrase subunit B (Mycobacterium smegmatis) (UniProt P0C559). The experiment in a line: Binding affinity to Mycobacterium smegmatis DNA gyrase B assessed as changing in melting temperature of the protein-ligand complex by differential scanning fluorometry. To be noted: Mycolicibacterium smegmatis. The method in brief: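 His-tagged M. smegmatis GyrB expressed in E. coli BL21(DE3)pLysS and Ni-NTA purified, used at 2 mg/mL. Native protein and protein-ligand complex heated from 25 to 95 °C in 0.1 °C steps with 50X SYPRO orange. Read-out is the Tm shift of the complex relative to native protein.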
(In general: In DSF a fluorescence change marks the thermal transition of the protein.)

≈ marks a conversion by molar mass, not a printed value. Calls of active or inactive are those of the source. Some results are limits rather than exact numbers.

DNA gyrase subunit A/DNA gyrase subunit B, sequence (P9WG45 whole entry): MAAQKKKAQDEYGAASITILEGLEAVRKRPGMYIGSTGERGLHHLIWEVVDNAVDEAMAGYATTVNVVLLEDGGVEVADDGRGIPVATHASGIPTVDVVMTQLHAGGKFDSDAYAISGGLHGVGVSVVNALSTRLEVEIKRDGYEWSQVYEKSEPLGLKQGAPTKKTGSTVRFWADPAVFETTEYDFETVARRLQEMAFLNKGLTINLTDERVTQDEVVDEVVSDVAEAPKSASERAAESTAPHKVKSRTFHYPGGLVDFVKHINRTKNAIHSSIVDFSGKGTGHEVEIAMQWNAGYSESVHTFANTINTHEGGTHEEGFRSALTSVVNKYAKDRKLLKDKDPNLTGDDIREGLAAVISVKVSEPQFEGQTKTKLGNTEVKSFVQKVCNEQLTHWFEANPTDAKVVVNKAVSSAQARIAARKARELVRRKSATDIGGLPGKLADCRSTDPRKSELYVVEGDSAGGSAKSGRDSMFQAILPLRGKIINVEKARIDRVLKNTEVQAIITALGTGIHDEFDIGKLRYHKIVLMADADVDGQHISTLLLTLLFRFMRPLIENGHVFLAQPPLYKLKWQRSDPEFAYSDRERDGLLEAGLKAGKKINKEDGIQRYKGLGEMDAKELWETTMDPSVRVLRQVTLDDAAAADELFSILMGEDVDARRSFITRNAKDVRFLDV
DNA gyrase subunit A/DNA gyrase subunit B, sequence (P9WG47 whole entry): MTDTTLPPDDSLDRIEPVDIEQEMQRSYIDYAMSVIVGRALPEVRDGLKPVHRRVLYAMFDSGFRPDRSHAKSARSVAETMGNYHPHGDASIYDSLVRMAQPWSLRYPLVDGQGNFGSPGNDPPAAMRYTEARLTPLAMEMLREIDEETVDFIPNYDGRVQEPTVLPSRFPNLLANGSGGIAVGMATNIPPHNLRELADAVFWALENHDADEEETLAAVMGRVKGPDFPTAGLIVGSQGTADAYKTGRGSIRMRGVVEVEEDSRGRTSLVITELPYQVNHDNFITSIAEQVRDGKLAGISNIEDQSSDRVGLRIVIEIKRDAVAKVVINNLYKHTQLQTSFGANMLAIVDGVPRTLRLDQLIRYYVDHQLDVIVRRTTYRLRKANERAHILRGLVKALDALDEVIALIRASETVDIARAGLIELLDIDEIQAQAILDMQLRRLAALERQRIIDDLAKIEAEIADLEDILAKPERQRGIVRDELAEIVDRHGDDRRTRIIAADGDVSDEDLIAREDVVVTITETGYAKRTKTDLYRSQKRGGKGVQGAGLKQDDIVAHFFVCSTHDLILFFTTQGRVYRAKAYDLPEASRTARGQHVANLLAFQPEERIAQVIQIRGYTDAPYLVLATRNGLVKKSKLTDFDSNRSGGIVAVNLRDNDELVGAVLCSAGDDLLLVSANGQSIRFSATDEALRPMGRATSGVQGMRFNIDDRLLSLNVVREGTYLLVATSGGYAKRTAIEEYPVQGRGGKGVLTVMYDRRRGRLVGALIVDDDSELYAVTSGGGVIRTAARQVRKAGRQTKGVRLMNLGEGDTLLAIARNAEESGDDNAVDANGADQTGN
DNA gyrase subunit B, sequence (P0C559 whole entry): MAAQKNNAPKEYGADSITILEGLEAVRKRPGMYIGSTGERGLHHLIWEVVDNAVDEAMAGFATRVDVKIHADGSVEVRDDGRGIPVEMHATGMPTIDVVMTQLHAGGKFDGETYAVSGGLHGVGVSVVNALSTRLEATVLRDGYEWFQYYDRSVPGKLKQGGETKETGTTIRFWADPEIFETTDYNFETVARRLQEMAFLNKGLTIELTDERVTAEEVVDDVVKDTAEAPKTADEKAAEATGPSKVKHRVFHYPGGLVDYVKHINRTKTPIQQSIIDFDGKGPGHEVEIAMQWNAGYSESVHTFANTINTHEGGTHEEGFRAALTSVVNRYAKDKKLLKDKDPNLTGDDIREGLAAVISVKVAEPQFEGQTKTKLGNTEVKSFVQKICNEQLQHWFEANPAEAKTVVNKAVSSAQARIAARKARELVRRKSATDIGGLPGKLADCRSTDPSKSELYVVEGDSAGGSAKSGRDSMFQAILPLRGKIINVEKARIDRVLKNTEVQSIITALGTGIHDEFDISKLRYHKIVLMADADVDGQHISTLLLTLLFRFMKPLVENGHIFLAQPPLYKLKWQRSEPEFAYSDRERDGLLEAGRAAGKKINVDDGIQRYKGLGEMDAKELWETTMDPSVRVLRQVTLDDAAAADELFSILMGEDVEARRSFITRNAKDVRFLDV
DNA gyrase subunit B (Staphylococcus aureus), sequence (P0A0K8 2-644 limits assumed): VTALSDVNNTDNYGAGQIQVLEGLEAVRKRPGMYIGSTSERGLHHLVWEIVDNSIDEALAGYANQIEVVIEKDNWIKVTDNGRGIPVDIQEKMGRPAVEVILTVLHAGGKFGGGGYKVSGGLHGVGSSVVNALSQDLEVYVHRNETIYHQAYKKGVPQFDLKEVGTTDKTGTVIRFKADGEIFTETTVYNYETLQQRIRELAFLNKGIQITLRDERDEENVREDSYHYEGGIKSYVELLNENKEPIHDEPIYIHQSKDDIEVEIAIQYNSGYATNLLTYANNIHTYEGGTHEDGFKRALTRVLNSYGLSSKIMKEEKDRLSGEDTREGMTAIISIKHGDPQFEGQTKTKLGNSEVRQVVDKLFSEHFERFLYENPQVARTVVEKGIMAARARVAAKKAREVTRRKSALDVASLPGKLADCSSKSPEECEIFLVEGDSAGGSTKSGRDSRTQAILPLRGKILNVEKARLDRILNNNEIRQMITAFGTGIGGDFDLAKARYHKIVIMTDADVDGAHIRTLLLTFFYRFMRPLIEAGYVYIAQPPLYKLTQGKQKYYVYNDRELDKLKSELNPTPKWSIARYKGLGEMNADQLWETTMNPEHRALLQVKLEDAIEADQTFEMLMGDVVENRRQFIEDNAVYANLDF
DNA gyrase subunit B (Mycobacterium smegmatis), sequence (P0C559 2-675 limits assumed): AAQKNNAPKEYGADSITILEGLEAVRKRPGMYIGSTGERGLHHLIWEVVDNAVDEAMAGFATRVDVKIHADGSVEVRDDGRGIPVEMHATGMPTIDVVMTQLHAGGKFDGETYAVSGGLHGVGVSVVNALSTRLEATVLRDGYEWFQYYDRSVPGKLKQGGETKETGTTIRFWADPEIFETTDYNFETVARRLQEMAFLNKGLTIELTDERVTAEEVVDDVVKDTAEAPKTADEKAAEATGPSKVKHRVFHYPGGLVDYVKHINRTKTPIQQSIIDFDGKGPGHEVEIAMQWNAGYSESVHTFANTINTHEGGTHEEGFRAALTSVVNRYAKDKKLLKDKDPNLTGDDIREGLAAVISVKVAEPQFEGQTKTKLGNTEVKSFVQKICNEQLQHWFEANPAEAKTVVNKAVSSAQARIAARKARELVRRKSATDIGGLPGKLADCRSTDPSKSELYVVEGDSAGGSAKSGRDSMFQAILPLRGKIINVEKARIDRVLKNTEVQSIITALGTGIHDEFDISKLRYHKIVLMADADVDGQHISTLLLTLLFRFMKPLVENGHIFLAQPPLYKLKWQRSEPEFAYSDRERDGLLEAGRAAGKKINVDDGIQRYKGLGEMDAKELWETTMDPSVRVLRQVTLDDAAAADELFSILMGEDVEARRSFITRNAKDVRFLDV

The IC50 is the midpoint of a concentration-inhibition curve. As a reminder, the MIC is the smallest concentration in the dilution series that meets the test's criterion for growth inhibition. By ΔTm is commonly meant the shift of the melting midpoint relative to a reference. On to `CCN1CCN(CCCOc2ccc(Nc3c(C(=O)O)cnc4ccc(OC)cc34)cc2)CC1`, for which the cytotoxicity at 48 h, 50 µM in series [1] is 0.66%. In addition, the values for the IC50 (at DNA gyrase subunit B; in series [4]) were 0.86 µM and 0.63 µM, respectively. In addition, the inhibition entry in series [2] and in series [5] was “inactive” throughout. Moreover, in series [3], the minimum inhibitory concentration (MIC) was 3.3 µM (≈ 1.53 µg/mL). Further, the ΔTm in series [6] worked out at 3.3 °C.
As to `NNC(=O)c1cnc2ccccc2c1Nc1ccc(OCCCN2CCOCC2)cc1`, the cytotoxicity at 48 h, 50 µM in series [1] was determined as 44.6%. The figures for the IC50 (on DNA gyrase subunit B; in series [4]) were 0.97 µM and 0.72 µM, respectively. In series [3], the minimum inhibitory concentration (MIC) was 2.4 µM (≈ 1.01 µg/mL).
In the case of `O=C(O)c1cnc2ccccc2c1Nc1ccc(OCCCN2CCOCC2)cc1`, the cytotoxicity at 48 h, 50 µM in series [1] was determined as 11.3%. The half-maximal inhibitory concentration (IC50) on DNA gyrase subunit B was over 50 µM; in series [4] it was 21.8 µM. For the same compound, the MIC in series [3] came out at 30.7 µM (≈ 12.5 µg/mL).
The corresponding values for `COc1ccc2ncc(C(=O)NN)c(Nc3ccc(NCCCN4CCOCC4)cc3)c2c1` are 9.59%, 44.9 µM, 15.3 µM and 27.8 µM (≈ 12.5 µg/mL).
For the compound `O=C(O)c1cnc2ccc(C(F)(F)F)cc2c1Nc1ccc(OCCCN2CCOCC2)cc1`, in series [1], the cytotoxicity at 48 h, 50 µM is 22.6%. The concentration for half-maximal inhibition (IC50) on DNA gyrase subunit B was 27.8 µM; in series [4] it was 14.3 µM. Moreover, the MIC in series [3] is 13.2 µM (≈ 6.25 µg/mL).
On the same counts, the results for `CCOC(=O)c1cnc2ccc(C(F)(F)F)cc2c1Nc1ccc(OCCCN2CCOCC2)cc1` are 20.2%, 38.8 µM, 16.4 µM and 43.1 µM (≈ 21.7 µg/mL).
The corresponding values for `CCN1CCN(CCCNc2ccc(Nc3c(C(=O)NN)cnc4ccc(F)cc34)cc2)CC1` are 6.11%, 1.15 µM, 0.82 µM and 3.3 µM (≈ 1.54 µg/mL).
For `NNC(=O)c1cnc2ccccc2c1Nc1ccc(NCCCN2CCOCC2)cc1`, the cytotoxicity at 48 h, 50 µM in series [1] turned out to be 6.48%. Besides, the values for the IC50 (on DNA gyrase subunit B; in series [4]) were over 50 µM and 22.9 µM, respectively. In addition, the minimal inhibitory concentration (MIC) in series [3] worked out at 44.9 µM (≈ 18.9 µg/mL).
The corresponding values for `CCN1CCN(CCCOc2ccc(Nc3c(C(=O)NN)cnc4ccc(OC)cc34)cc2)CC1` are 2.72%, 12.6 µM, 5.89 µM and 11.6 µM (≈ 5.57 µg/mL).
On the same counts, the results for `CCOC(=O)c1cnc2ccccc2c1Nc1ccc(OCCCN2CCOCC2)cc1` are 17.7%, 22.8 µM, 7.53 µM and 28.7 µM (≈ 12.5 µg/mL).
